In series [1] the test system is A-375. The series can be described thus: Antiproliferative activity against human A375 cells after 48 hrs by CellTiter 96 aqueous one solution assay. The class given is functional, cell-based. Conditions: A-375, 48 h. The procedure, abridged:
(§1)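 Cells in 10% FBS medium with penicillin/streptomycin at 37°C, 5% CO2, seeded at 3000-10000 per well and precultured 1 day. DMSO stocks (10 mM) were diluted to a 10 µM top working solution, then serially diluted 3-fold in medium. Exposure was 48 h. Read-out was MTS tetrazolium-to-formazan absorbance at 492 nm. IC50 came from a three-parameter logistic fit, mean of three independent experiments.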

Series [2] has as its system PC-3. The series can be described thus: Antiproliferative activity against human PC3 cells after 48 hrs by CellTiter 96 aqueous one solution assay. The series is classed as functional, cell-based. The settings on record: PC-3, 48 h. Put shortly:
as §1

The next series concerns HeLa. Briefly: Antiproliferative activity against human HeLa cells after 48 hrs by CellTiter 96 aqueous one solution assay. The class given is functional, cell-based. The procedure, abridged: as §1
A further series concerns Ehrlich. The series can be described thus: Antitumor activity against mouse EAC cells implanted in ICR mouse assessed as tumor growth inhibition at 30 mg/kg, ip qd dosed for 10 consecutive days relative to control. Conditions: read-out: TGI.
In series [3] the test system is Mus musculus. Briefly: Toxicity in ICR mouse implanted with EAC cells assessed as decrease in spleen index at 0.06 to 0.6 mg/kg, ip qd dosed for 10 consecutive days. The class given is organism-based. Conditions: in vivo. The procedure, abridged:
(§2)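 Adult male ICR mice, 6 weeks, 20-25 g, n=7 per group. Given 5×10^6 EAC cells s.c. in the right thigh; cells came from intraperitoneal passage in donor mice. From day 1, dosed i.p. daily for 10 d (0.1 mL/10 g) in saline with 4% DMA and 2% Solutol HS15; vehicle controls included. Spleen and thymus weighed at sacrifice; organ index is organ weight/body weight.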

Series [4] concerns Mus musculus. The series can be described thus: Toxicity in ICR mouse implanted with EAC cells assessed as decrease in thymus index at 0.06 to 0.6 mg/kg, ip qd dosed for 10 consecutive days. The class given is organism-based. The settings on record: in vivo. Put shortly: as §2
The test system of series [5] is A-375. The series can be described thus: Induction of apoptosis in human A375 cells assessed as viable cells at 100 nM after 24 hrs by Annexin V/propidium iodide staining-based FACS analysis (reference value: 92.2%). The series is classed as functional. Conditions: A-375, 24 h, read-out: Activity. Background: Flow cytometry measures light scatter and fluorescence of single cells or particles in a stream.

The test system of series [6] is A-375. Briefly: Induction of apoptosis in human A375 cells assessed as decrease in Bcl-2 expression at 10 to 1000 nM after 48 hrs by Western blot analysis. The class given is functional, cell-based. The procedure, abridged: (§3)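 A375 cells at 1×10^5 per well were treated for 48 h and lysed in RIPA buffer. Equal protein was run on 12% SDS-PAGE and transferred to PVDF, which was blocked in 5% milk/PBS for 1 h at room temperature. Primary antibodies (survivin, caspase-3, Bcl-2, PARP, p-ERK, total ERK, GAPDH) were used at 1:1000. GAPDH served as loading control.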
(In general: A western blot detects proteins with antibodies after separation by electrophoresis.)

The test system of series [7] is A-375. Briefly: Induction of apoptosis in human A375 cells assessed as viable cells at 10 nM after 24 hrs by Annexin V/propidium iodide staining-based FACS analysis (reference value: 92.2%). The series is classed as functional. Conditions: A-375, 24 h, read-out: Activity.
In series [8] the test system is PC-3. Briefly: Induction of apoptosis in human PC3 cells assessed as viable cells at 1 nM after 24 hrs by Annexin V/propidium iodide staining-based FACS analysis (reference value: 97.0%). The class given is functional. The settings on record: PC-3, 24 h, read-out: Activity.
Series [9] relates to PC-3. Briefly: Induction of apoptosis in human PC3 cells assessed as viable cells at 10 nM after 24 hrs by Annexin V/propidium iodide staining-based FACS analysis (reference value: 97.0%). The class given is functional. Conditions: PC-3, 24 h, read-out: Activity.
In series [10] the test system is A-375. The series can be described thus: Induction of apoptosis in human A375 cells assessed as increase in procaspase-3 cleavage at 10 to 1000 nM after 48 hrs by Western blot analysis. The series is classed as functional, cell-based. The procedure, abridged: as §3
Series [11] has as its system A-375. Briefly: Induction of apoptosis in human A375 cells assessed as viable cells at 1000 nM after 24 hrs by Annexin V/propidium iodide staining-based FACS analysis (reference value: 92.2%). The class given is functional. Conditions: A-375, 24 h, read-out: Activity.
Series [12] relates to A-375. Briefly: Induction of apoptosis in human A375 cells assessed as decrease in survivin expression at 10 to 1000 nM after 48 hrs by Western blot analysis. The class given is functional, cell-based. The procedure, abridged:
as §3

Series [13] relates to PC-3. Briefly: Induction of apoptosis in human PC3 cells assessed as viable cells at 100 nM after 24 hrs by Annexin V/propidium iodide staining-based FACS analysis (reference value: 97.0%). The class given is functional. The settings on record: PC-3, 24 h, read-out: Activity.
In series [14] the test system is A-375. Briefly: Induction of apoptosis in human A375 cells after 24 hrs by Annexin V/propidium iodide staining-based FACS analysis. The class given is functional, cell-based.
The species entered for series [15] is Homo sapiens. Briefly: Induction of microtubule disruption in human A375 cells assessed as cell shrunk with improper microtubule bundling at 70 nM after 24 hrs by FITC/DAPI staining-based fluorescence assay. The procedure, abridged:
(§4)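 A375 cells grown in 96-well plates, 8×10^3 cells/well, exposed to DMSO vehicle or compound for 24 h at 37°C. Cells were washed, then fixed, blocked and permeabilized. They were stained overnight with monoclonal α-tubulin primary antibody, then 3 h with FITC-labelled secondary; nuclei counterstained with DAPI. Imaged on an automated imaging system at 200×. Paclitaxel served as positive control.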

Series [16] is filed under the species Homo sapiens. The series can be described thus: Induction of microtubule disruption in human A375 cells assessed as cell detachment at 70 nM after 24 hrs by FITC/DAPI staining-based fluorescence assay. Put shortly: as §4
The species named for series [17] is Homo sapiens. Briefly: Induction of microtubule disruption in human A375 cells assessed as appearance of rounded cell at 70 nM after 24 hrs by FITC/DAPI staining-based fluorescence assay. The procedure, abridged: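 A375 cells at 8×10^3 per well were treated for 24 h at 37°C, then washed, fixed, blocked and permeabilized. They were stained with anti-α-tubulin overnight and a FITC secondary for 3 h, and nuclei were counterstained with DAPI. Automated imaging was at 200×, and rounded cells were scored from morphology.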

Results on 22 molecules are retold here after ChEMBL document CHEMBL4145456, “Synthesis and biological evaluation of novel 2-arylvinyl-substituted naphtho[2,3-d]imidazolium halide derivatives as potent antitumor agents” (Eur J Med Chem, 2018).

Active and inactive are the calls of the source. The calls are words filed in the database; no cut-off is given here. Some results are limits rather than exact numbers.

The term IC50 denotes the concentration at which inhibition is half-maximal. A low value points to greater potency.

In the case of `CC[n+]1c2c(n(C3CC3)c1/C=C/c1cc(OC)c(OC)c(OC)c1)C(=O)c1ccccc1C2=O`, the IC50 in the series on A-375 [1] was 26000 nM; in the series on PC-3 [2], 143 nM; in the series on HeLa it was more than 30000 nM.

For `COCC[n+]1c2c(n(Cc3ccccc3)c1/C=C/c1ccc(O)c(OC)c1)C(=O)c1ccccc1C2=O`, the IC50 with A-375 [1] amounted to 536 nM; in the series on PC-3 [2], 22 nM; in the series with HeLa it was 1130 nM.

Consider `CC[n+]1c2c(n(C(C)C)c1/C=C/c1ccc(O)cc1)C(=O)c1ccccc1C2=O`, for which the IC50 with A-375 [1] was 5580 nM; in the series with PC-3 [2], 72 nM; in the series with HeLa it was more than 30000 nM.

`CC[n+]1c2c(n(C3CC3)c1/C=C/c1ccc(O)c(OC)c1)C(=O)c1ccccc1C2=O`: the IC50 was 13900 nM with A-375 [1], 38 nM in the series with PC-3 [2] and 18500 nM in the series with HeLa.

Take `CC[n+]1c2c(n(C3CC3)c1/C=C/c1c[nH]c3ccccc13)C(=O)c1ccccc1C2=O`: the IC50 with A-375 [1] was determined as 891 nM; in the series on PC-3 [2] it was 52 nM; in the series on HeLa, 2050 nM.

As to `COCC[n+]1c2c(n(Cc3cccc(OC)c3)c1/C=C/c1c[nH]c3ccccc13)C(=O)c1ccccc1C2=O`, the figures for the IC50 in the series with A-375 [1], in the series with PC-3 [2] and in the series on HeLa were 353 nM, 215 nM and 1370 nM, respectively.

Take `CC[n+]1c2c(n(C(C)C)c1/C=C/c1cccc(O)c1)C(=O)c1ccccc1C2=O`: the IC50 with A-375 [1] was determined as 2940 nM; in the series on PC-3 [2] it was 140 nM; in the series on HeLa, 13000 nM.

`COCC[n+]1c2c(n(Cc3cccc(OC)c3)c1/C=C/c1cccc(O)c1)C(=O)c1ccccc1C2=O`: the IC50 in the series on A-375 [1] was 1120 nM; with PC-3 [2], 222 nM; in the series on HeLa it was 7330 nM.

Consider `COCC[n+]1c2c(n(Cc3cccc(OC)c3)c1/C=C/c1cc(OC)c(OC)c(OC)c1)C(=O)c1ccccc1C2=O`, for which the IC50 with A-375 [1] is 1000 nM; in the series with PC-3 [2], 291 nM; with HeLa, 7500 nM.

Consider `O=P1(N(CCCl)CCCl)NCCCO1` (stereo not drawn) [CYCLOPHOSPHAMIDE ANHYDROUS], for which the inhibition in vivo at 30 mg/kg in the series with Ehrlich came to 48.9%.

With `COCC[n+]1c2c(n(Cc3ccccc3)c1/C=C/c1cccc(O)c1)C(=O)c1ccccc1C2=O`, the figures for the IC50 in the series with A-375 [1], in the series with PC-3 [2] and in the series with HeLa were 791 nM, 100 nM and 4860 nM, respectively.

As to `COCC[n+]1c2c(n(Cc3ccccc3)c1/C=C/C=C/c1ccccc1)C(=O)c1ccccc1C2=O`, the IC50 was 551 nM in the series on A-375 [1], 212 nM in the series on PC-3 [2] and 1280 nM with HeLa.

`CC[n+]1c2c(n(C3CC3)c1/C=C/c1cccc([N+](=O)[O-])c1)C(=O)c1ccccc1C2=O`: the results for the IC50 with A-375 [1], in the series with PC-3 [2] and with HeLa were 5360 nM, 28 nM and 11300 nM, respectively.

Take `COCC[n+]1c2c(n(Cc3ccccc3)c1/C=C/c1c[nH]c3ccccc13)C(=O)c1ccccc1C2=O.[Br-]`: the Activity result in the series with Mus musculus [3] and in the series on Mus musculus [4] was “Non-Toxic” throughout.

For `CC[n+]1c2c(n(C(C)C)c1/C=C/c1ccc(C)cc1)C(=O)c1ccccc1C2=O`, the viability at 0.1 µM in the series with A-375 [5] is 82.2%; in the series with PC-3 [13], 75.6%. Besides, the result with A-375 [6], with A-375 [10] and with A-375 [12] was Active. The viability at 0.01 µM in the series on A-375 [7] was 88.3%; with PC-3 [9], 96.5%. In addition, the viability at 0.001 µM with PC-3 [8] amounted to 98%. Moreover, in the series with A-375 [11], the viability at 1 µM came out at 65.7%. The IC50 came out at 1070 nM in the series on A-375 [1], 22 nM in the series on PC-3 [2] and 1120 nM in the series with HeLa. In addition, the Activity entry in the series with A-375 [14] is “Dose-dependent effect”.

Turning to `CC[n+]1c2c(n(C3CC3)c1/C=C/c1ccc(OC)c(OC)c1)C(=O)c1ccccc1C2=O`, the IC50 in the series with A-375 [1] worked out at 8000 nM; with PC-3 [2], 66 nM; in the series on HeLa it was 13500 nM.

For `CC(=O)O[C@H]1C(=O)[C@@]2(C)[C@H]([C@H](OC(=O)c3ccccc3)[C@]3(O)C[C@H](OC(=O)[C@H](O)[C@@H](NC(=O)c4ccccc4)c4ccccc4)C(C)=C1C3(C)C)[C@]1(OC(C)=O)CO[C@@H]1C[C@@H]2O`, the result in the series listed under Homo sapiens [15], in the series filed under Homo sapiens [16] and in the series filed under Homo sapiens [17] was Active.

For the molecule `CC[n+]1c2c(n(C(C)C)c1/C=C/c1ccc(O)c(OC)c1)C(=O)c1ccccc1C2=O`, the figures for the IC50 in the series with A-375 [1], in the series on PC-3 [2] and with HeLa were 6580 nM, 90 nM and more than 30000 nM, respectively.

As to `CC[n+]1c2c(n(C(C)C)c1/C=C/c1c[nH]c3ccccc13)C(=O)c1ccccc1C2=O`, the IC50 in the series with A-375 [1] stood at 553 nM; in the series with PC-3 [2] it was 71 nM; in the series with HeLa, 6120 nM.

For `CC[n+]1c2c(n(C3CC3)c1/C=C/c1ccccc1)C(=O)c1ccccc1C2=O`, the IC50 in the series with A-375 [1] is 1310 nM; with PC-3 [2] it was 38 nM; with HeLa, 6540 nM.

Turning to `COCC[n+]1c2c(n(Cc3ccccc3)c1C)C(=O)c1ccccc1C2=O`, the IC50 worked out at 1140 nM in the series on A-375 [1], 73 nM with PC-3 [2] and 10000 nM with HeLa.

Consider `CC[n+]1c2c(n(C(C)C)c1/C=C/c1ccc([N+](=O)[O-])cc1)C(=O)c1ccccc1C2=O`, for which the IC50 with A-375 [1] was 1430 nM; with PC-3 [2] it was 39 nM; with HeLa, 9930 nM.
